Published values pooled from the literature.
Compare with care: the assays were run in different laboratories.
Target: Casein kinase II subunit alpha' (CSNK2A2, Homo sapiens, UniProt P19784)

Structure (SMILES) | test | conditions | remaining binding [%]
C[C@H](c1ccc(F)cc1)N(Cc1cccc(C(=O)O)c1)C(=O)c1cnc2ccccc2c1 | cell-free assay, competition with immobilised ligand | 1 µM | 86
C[C@@H]1CCN(c2nccc(-c3cnn4ncccc34)n2)C1 | binding | 1 µM | 60
O=C(N1CCS(=O)(=O)CC1)N1C[C@H](c2ccc(OC(F)(F)F)cc2)C[C@H](c2nc(C3CC3)no2)C1 | cell-free assay, competition with immobilised ligand | 1 µM | 100
O=C(NCCCN1CCOCC1)c1ccc(Nc2ncc(Cl)c(-c3ccc(Cl)s3)n2)cc1 | binding, competition with immobilised ligand | 1 µM | 0.2
FC(F)(F)Oc1cccc(-c2cnc3ccc(-c4ccncc4)nn23)c1 | cell-free assay, competition with immobilised ligand | 5 µM | 23
F[C@@H]1CCN(c2nccc(-c3cnn4ncccc34)n2)C1 | binding | 1 µM | 100
CCOCCn1cc(C(=O)Nc2ccc(-n3nc(-c4cccnc4)cc3C(F)(F)F)cn2)ccc1=O | cell-free assay, competition with immobilised ligand | 1 µM | 100
COc1cnc(Nc2cccc(S(N)(=O)=O)c2)nc1N1CCN(c2ccccc2)CC1 | binding, competition with immobilised ligand | 1 µM | 90
CN(C)c1ncc(F)c(-c2cnn3ncccc23)n1 | binding | 1 µM | 100
Cc1cc(C)c(-n2ccn3nc(-c4cccnc4)cc23)cc1NC(=O)c1cc(C#N)cc(S(F)(F)(F)(F)F)c1 | cell-free assay, competition with immobilised ligand | 0.1 µM | 82.4
Cc1cnc(Nc2ccc(C(=O)N3CCC(N4CCCC4)CC3)cc2)nc1-c1cc2ccccc2s1 | binding, competition with immobilised ligand | 1 µM | 0
O=C(NCC1CCOCC1)c1n[nH]cc1NC(=O)c1c(F)cccc1F | binding, competition with immobilised ligand | 1 µM | 76
c1cncc(-c2cccc(Nc3nccc(NC4CCCCC4)n3)c2)c1 | binding, competition with immobilised ligand | 10 µM | 65
O=C(c1ccc(Nc2ncc(Cl)c(-c3ccc(Cl)s3)n2)cc1)N1CCC(N2CCCC2)CC1 | binding, competition with immobilised ligand | 1 µM | 0.15
CNC(=O)[C@@H]1CC[C@@H](n2c(-c3ccc4cnccc4c3)nc3ccc(C(=O)NCc4cccc(C(N)=O)c4)cc32)C1 | binding, competition with immobilised ligand | 1 µM | 100
COc1ccnn2ncc(-c3ccnc(N(C)C)n3)c12 | binding | 1 µM | 61
COc1cc(-c2cn(C3CCc4ccccc4N(CC(F)(F)F)C3=O)nn2)ccc1-n1ccc(C)n1 (stereo not shown) | cell-free assay, competition with immobilised ligand | 1 µM | 84
COc1ncc2cc3ccccc3nc2c1C#N | cell-free assay, competition with immobilised ligand | 5 µM | 97
CN(c1nccc(-c2cnn3ncccc23)n1)C1CC1 | binding | 1 µM | 100
Cn1cc(Cl)c2c(Oc3c(F)cc(Nc4cc(Cl)nc(N)n4)cc3F)ccnc21 | cell-free assay, competition with immobilised ligand | 0.1 µM | 89
N[C@H]1CCN(c2nccc(-c3cnn4ncccc34)n2)C1 | binding | 1 µM | 88
O=C(NS(=O)(=O)c1ccc(NCC2CCOCC2)c([N+](=O)[O-])c1)c1ccc(N2CCN(Cc3ccc(C(F)(F)F)cc3-c3ccc(Cl)cc3)CC2)cc1Oc1cnc2[nH]ccc2c1 | cell-free assay, competition with immobilised ligand | 1 µM | 100
